Laboratory results as given in ChEMBL document CHEMBL5653611, “A combination of H2A.Z and H4 acetylation recruits Brd2 to chromatin during transcriptional activation” (PLoS Genet, 2012).
Active and inactive are the calls of the source.

Experiments:
LNCaP [1] = assay: Antiproliferative activity against human LNCaP cells for 24 hrs by MTS assay; format: functional, cell-based; details: dose 125-500 nM
Method in brief: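 LNCaP cells seeded in 96-well plates and grown 24 hrs, then exposed to a range of concentrations (DMSO vehicle control) for 24 hrs. MTS reagent added and absorbance read at 490 nm.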

LNCaP [2] = assay: Inhibition of Brd2-PSA protein-protein interaction in DHT stimulated human LNCaP cells at 125 to 250 nM measured for 60 mins by ChIP analysis; format: cell-based; details: dose 125-250 nM
Method in brief: (§1)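 LNCaP cells held 72 hrs in phenol-red-free RPMI with 5% charcoal-stripped FBS, pretreated with compound, then stimulated with 10 nM DHT (ethanol control). Brd2 occupancy at enhancer and promoter regions measured by ChIP 60 min after stimulation.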

LNCaP [3] = assay: Effect on DHT stimulated human LNCaP cells assessed as decrease in histone acetylation at 125 to 250 nM measured for 60 mins by ChIP analysis; format: functional, cell-based; details: dose 125-250 nM
LNCaP [4] = assay: Effect on human LNCaP cells assessed as decrease in KLK2 mRNA expression pretreated with compound for 24 hrs followed by androgen stimulation for 24 hrs by RT-qPCR analysis; format: functional, cell-based; details: dose 125-500 nM
Method in brief: (§2)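 LNCaP cells grown 72 hrs in phenol-red-free RPMI with 5% charcoal-stripped FBS, pretreated with compound, then stimulated with 10 nM DHT (ethanol vehicle for controls). Transcript levels measured by RT-qPCR.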

LNCaP [5] = assay: Effect on human LNCaP cells assessed as decrease in PSA mRNA expression pretreated with compound for 24 hrs followed by androgen stimulation for 24 hrs by RT-qPCR analysis; format: functional, cell-based; details: dose 125-500 nM; method in brief: as §2
LNCaP [6] = assay: Inhibition of Brd2-KLK2 protein-protein interaction in DHT stimulated human LNCaP cells at 125 to 250 nM measured for 60 mins by ChIP analysis; format: cell-based; details: dose 125-250 nM; method in brief: as §1
LNCaP [7] = assay: Inhibition of Brd2-H2A.Z protein-protein interaction in human LNCaP cells at 125 to 250 nM by Western blotting analysis; format: cell-based; details: dose 125-250 nM
HEK-293T [8] = assay: Effect on human 293T cells assessed as increase in histone acetylation at 200 nM for 2 hrs by Western blotting analysis; format: functional, cell-based
Method in brief: (§3)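 293T cells transfected with Flag-H2A.Z or Flag-H2A (for line 5, co-transfected with YFP-Brd2), treated with 200 nM for 2 hrs (DMSO vehicle) before harvest. Read-out by Western blot of input and of Flag IP of MNase-digested mononucleosomes, overnight at 4°C on M2-agarose.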

HEK-293T [9] = assay: Effect on human 293T cells expressing YFP-Brd2 assessed as increase in protein immunoprecipitated cells at 200 nM for 2 hrs; format: functional, cell-based; method in brief: as §3
HEK293T = assay: Binding affinity to Brd2-H2A.Z protein-protein interaction in human 293T cells at 200 nM for 2 hrs by Western blotting analysis; format: cell-based; method in brief: as §3

Cc1sc2c(c1C)C(c1ccc(Cl)cc1)=N[C@@H](CC(=O)OC(C)(C)C)c1nnc(C)n1-2
active: Activity (LNCaP [1]) Dose-Dependent Effect | inhibition (LNCaP [2]) | Activity (LNCaP [3]) | Activity (LNCaP [4]) Dose-Dependent Effect | Activity (LNCaP [5]) Dose-Dependent Effect | inhibition (LNCaP [6]) | inhibition (LNCaP [7])

CC(/C=C/C(=O)NO)=C\[C@@H](C)C(=O)c1ccc(N(C)C)cc1
active: Activity (HEK-293T [8]) | Activity (HEK-293T [9]) | Activity (HEK293T)
